# Reference: ChEMBL document CHEMBL1146089, “Development of the first potential covalent inhibitors of anandamide cellular uptake” (J Med Chem, 2006)
# How the values were obtained:
# RBL-2H3 [1] = assay: Inhibition of uptake of [14C]anandamide co-incubated with RBL2H3 cells expressing AEA membrane transporter; format: functional, cell-based; conditions: Rattus norvegicus
# Procedure, shortened: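 RBL-2H3 cells incubated with [14C]AEA for 5 min at 37 °C with increasing compound concentrations, sometimes after a 10 min preincubation with compound. Uptake was taken as residual [14C]AEA in the medium after CHCl3/CH3OH 2:1 extraction and scintillation counting. Nonspecific binding was measured with 100 µM AEA. IC50 calculated, mean ± SE, N = 3.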
# RBL-2H3 [2] = assay: Inhibition of uptake of [14C]anandamide pre-incubated for 1 hr with intact RBL2H3 cells expressing AEA membrane transporter; format: functional, cell-based; conditions: Rattus norvegicus
# Procedure, shortened: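 RBL-2H3 cells preincubated with compound 60 min at 25 °C under normal lab light. Cells then washed 3× with medium containing 0.2% BSA and 2× with BSA-free medium, then given [14C]AEA for 5 min without inhibitor. Uptake was taken as residual [14C]AEA in the medium (CHCl3/CH3OH 2:1 extraction, scintillation counting). IC50, N = 3.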
# [3] = biological target: T1, Fatty-acid amide hydrolase 1 (Rattus norvegicus, UniProt P97612); assay: Inhibition of [14C]anandamide hydrolysis in rat brain membrane in the absence of UV irradiation; format: functional, cell membranes
# T1 sequence (P97612 whole entry): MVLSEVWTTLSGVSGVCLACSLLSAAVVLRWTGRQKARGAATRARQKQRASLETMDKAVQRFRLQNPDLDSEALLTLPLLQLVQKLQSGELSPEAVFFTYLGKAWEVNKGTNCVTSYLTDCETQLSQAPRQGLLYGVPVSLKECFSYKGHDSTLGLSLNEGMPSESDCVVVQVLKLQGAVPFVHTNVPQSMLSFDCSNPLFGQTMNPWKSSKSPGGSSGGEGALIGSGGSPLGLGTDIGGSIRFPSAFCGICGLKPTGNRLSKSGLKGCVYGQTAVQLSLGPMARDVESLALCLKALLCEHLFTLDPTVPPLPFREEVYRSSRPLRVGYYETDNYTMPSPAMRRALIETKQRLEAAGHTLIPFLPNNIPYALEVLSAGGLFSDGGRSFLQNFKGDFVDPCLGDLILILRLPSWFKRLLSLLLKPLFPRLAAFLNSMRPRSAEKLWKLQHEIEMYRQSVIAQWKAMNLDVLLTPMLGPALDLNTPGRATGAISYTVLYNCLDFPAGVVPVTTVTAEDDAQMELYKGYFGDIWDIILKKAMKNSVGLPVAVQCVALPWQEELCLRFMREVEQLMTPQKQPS
# [4] = biological target: T1, Fatty-acid amide hydrolase 1; assay: Inhibition of [14C]anandamide hydrolysis in rat brain membrane
# C6 [5] = assay: Inhibition of [14C]anandamide uptake in C6 cells expressing AEA membrane transporter in dark at 10 uM; format: functional; conditions: Rattus norvegicus
# Procedure, shortened: (§1)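 Rat C6 glioma cells preincubated with compound 8 min at 25 °C, either in the dark or under UV light (315-400 nm, 125W). Cells then washed 3× with medium containing 0.2% BSA and 2× with BSA-free medium, then given [14C]AEA for 5 min with no inhibitor present. Uptake was taken as residual [14C]AEA in the medium (CHCl3/CH3OH 2:1 extraction, scintillation counting). Nonspecific binding was measured with 100 µM AEA. Values are % inhibition, mean ± SE, N = 3 or 6.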
# C6 [6] = assay: Inhibition of [14C]anandamide uptake in C6 cells expressing AEA membrane transporter in dark at 5 uM; format: functional; conditions: Rattus norvegicus; procedure, shortened: as §1
# C6 [7] = assay: Inhibition of [14C]anandamide uptake in C6 cells expressing AEA membrane transporter under UV irradiation at 5 uM; format: functional; conditions: Rattus norvegicus, C6, light or radiation study; procedure, shortened: as §1
# C6 [8] = assay: Inhibition of [14C]anandamide uptake in C6 cells expressing AEA membrane transporter under UV irradiation at 10 uM; format: functional; conditions: Rattus norvegicus, C6, light or radiation study; procedure, shortened: as §1
Compound,IC50 (RBL-2H3 [1]),IC50 [3],IC50 [4],further results
CCCCCCCC/C=C/CCCCCCCC(=O)N[C@H](CO)Cc1ccc(C(=O)c2ccccc2)cc1,10 µM,,,
O=C(CCCCCCC/C=C\CCCCCCCCBr)N[C@H](CO)Cc1ccc(O)cc1,10.2 µM,,,IC50 (RBL-2H3 [2]): > 25 µM
CCCCCCCC/C=C\CCCCCCCC(=O)N[C@H](Cc1ccc(O)cc1)C(=O)CI,> 25 µM,> 50 µM,> 50 µM,
CCCCCCCC/C=C\CCCCCCCC(=O)N[C@H](Cc1ccc(O)cc1)C(=O)COC(=O)c1c(Cl)cccc1Cl,7.5 µM,> 50 µM,> 50 µM,IC50 (RBL-2H3 [2]): > 25 µM
N#CCCCCCCCC/C=C\CCCCCCCC(=O)N[C@H](CO)Cc1ccc(O)cc1,23.1 µM,,,
CCCCCCCC/C=C\CCCCCCCC(=O)N[C@@H](Cc1ccc(O)cc1)C(=O)CCl,10 µM,> 50 µM,> 50 µM,IC50 (RBL-2H3 [2]): > 25 µM
CCCCCCCC/C=C\CCCCCCCC(=O)N[C@@H](CO)Cc1ccc(C(=O)c2ccc(O)cc2)cc1,8.1 µM,,,
CCCCCCCC/C=C\CCCCCCCC(=O)N[C@H](CO)Cc1ccc(C(=O)c2ccccc2)cc1,6 µM,,,inhibition at 10 µM (C6 [5]): 65.8%; inhibition at 5 µM (C6 [6]): 37.5%; inhibition at 5 µM (C6 [7]): 30.3%; inhibition at 10 µM (C6 [8]): 57.2%
[N-]=[N+]=Nc1ccc(I)cc1C(=O)OCC/C=C\CCCCCCCC(=O)N[C@H](CO)Cc1ccc(O)cc1,11 µM,> 50 µM,> 50 µM,inhibition at 10 µM (C6 [5]): 32.8%; inhibition at 10 µM (C6 [8]): 60%
CCCCCCCC/C=C\CCCCCCCC(=O)N[C@@H](CO)Cc1ccc(C(=O)C=[N+]=[N-])cc1,> 25 µM,,,
N#CCCCCCCCC/C=C\CCCCCCCC(=O)N[C@@H](CO)Cc1ccc(O)cc1,> 25 µM,,,
O=C(CCCCCCC/C=C\CCOC(=O)c1ccccc1)N[C@H](CO)Cc1ccc(O)cc1,> 25 µM,> 50 µM,> 50 µM,
O=C(CCCCCCC/C=C\CCCCCCCCI)N[C@H](CO)Cc1ccc(O)cc1,10.8 µM,,,IC50 (RBL-2H3 [2]): > 25 µM
O=C(CCCCCCC/C=C\CCCCCCCCBr)N[C@@H](CO)Cc1ccc(O)cc1,20.1 µM,,,
CCCCCCCC/C=C\CCCCCCCC(=O)N[C@H](CO)Cc1ccc(C(=O)C=[N+]=[N-])cc1,> 25 µM,,,
CCCCCCCC/C=C\CCCCCCCC(=O)N[C@H](Cc1ccc(O)cc1)C(=O)CCl,> 25 µM,> 50 µM,> 50 µM,
CCCCCCCC/C=C\CCCCCCCC(=O)N[C@@H](Cc1ccc(O)cc1)C(=O)COC(=O)c1c(Cl)cccc1Cl,16.1 µM,> 50 µM,> 50 µM,IC50 (RBL-2H3 [2]): > 25 µM
O=C(CCCCCCC/C=C\CCCCCCCCI)N[C@@H](CO)Cc1ccc(O)cc1,14 µM,,,IC50 (RBL-2H3 [2]): > 25 µM
CCCCCCCC/C=C\CCCCCCCC(=O)N[C@H](CO)Cc1ccc(C(=O)CCl)cc1,> 25 µM,,,
CCCCCCCC/C=C\CCCCCCCC(=O)N[C@@H](Cc1ccc(O)cc1)C(=O)CI,> 25 µM,> 50 µM,> 50 µM,
CCCCCCCC/C=C\CCCCCCCC(=O)N[C@H](CO)Cc1ccc(C(=O)c2ccc(O)cc2)cc1,10.1 µM,,,inhibition at 10 µM (C6 [5]): 73.6%; inhibition at 5 µM (C6 [6]): 28.3%; inhibition at 5 µM (C6 [7]): 68.6%; inhibition at 10 µM (C6 [8]): 73.2%
